Source: ChEMBL document CHEMBL3272208, “(Vinylaryloxy)acetic acids. A new class of diuretic agents. 3. ((2-Nitro-1-alkenyl)aryloxy)acetic acids” (1976)

Experiments:
[1] = tested on: Canis familiaris; experiment: Diuretic activity in mongrel dog assessed as sodium level in excreted urine at 1 mg/kg, iv measured […] after dosage (reference value: 3 to 95 uequiv/min); format: functional, Canis lupus familiaris
Summary of the method: (§1)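 Compounds were given iv to dogs as Na salts in H2O. The baseline is the mean of two 15-min periods before dosing. The response is the mean of two consecutive 15-min periods of maximal Na+ excretion, usually 15–45 min post-dose. Na+, K+ and Cl- are in μequiv/min and urine volume in ml/min, reported as control/drug.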

[2] = tested on: Canis familiaris; experiment: Diuretic activity in mongrel dog assessed as potassium level in excreted urine at 1 mg/kg, iv measured between 15 to 45 mins after dosage (reference value: 6 to 47 uequiv/min); format: functional, Canis lupus familiaris
Summary of the method: as §1, with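 “H2O. […]” for “H2O.”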

[3] = tested on: Canis familiaris; experiment: Diuretic activity in mongrel dog assessed as chloride level in excreted urine at 1 mg/kg, iv measured between 15 to 45 mins after dosage (reference value: 1 to 70 uequiv/min); format: functional, Canis lupus familiaris; summary of the method: as §1
[4] = tested on: Canis familiaris; experiment: Diuretic activity in mongrel dog assessed as volume of excreted urine at 1 mg/kg, iv measured between 15 to 45 mins after dosage (reference value: 1 to 4 ml/min); format: functional, Canis lupus familiaris
Summary of the method: as §1, with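 “H2O. […]” for “H2O.”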

[5] = tested on: Canis familiaris; experiment: Diuretic activity in mongrel dog assessed as sodium level in excreted urine at 1 mg/kg, po measured for 6 hrs (reference value: 2 mequivalents); format: functional, Canis lupus familiaris
[6] = tested on: Canis familiaris; experiment: Diuretic activity in mongrel dog assessed as potassium level in excreted urine at 1 mg/kg, po measured for 6 hrs (reference value: 1 mequivalents); format: functional, Canis lupus familiaris
[7] = tested on: Canis familiaris; experiment: Diuretic activity in mongrel dog assessed as chloride level in excreted urine at 1 mg/kg, po measured for 6 hrs (reference value: 2 mequivalents); format: functional, Canis lupus familiaris
[8] = tested on: Canis familiaris; experiment: Diuretic activity in mongrel dog assessed as volume of excreted urine at 1 mg/kg, po measured for 6 hrs (RVb = 180 ml)
[9] = tested on: Canis familiaris; experiment: Diuretic activity in mongrel dog assessed as sodium level in excreted urine at 0.4 mg/kg, po measured for 6 hrs (reference value: 2 mequivalents); format: functional, Canis lupus familiaris
[10] = tested on: Canis familiaris; experiment: Diuretic activity in mongrel dog assessed as potassium level in excreted urine at 0.4 mg/kg, po measured for 6 hrs (reference value: 1 mequivalents); format: functional, Canis lupus familiaris
[11] = tested on: Canis familiaris; experiment: Diuretic activity in mongrel dog assessed as chloride level in excreted urine at 0.4 mg/kg, po measured for 6 hrs (reference value: 2 mequivalents); format: functional, Canis lupus familiaris
[12] = tested on: Canis familiaris; experiment: Diuretic activity in mongrel dog assessed as volume of excreted urine at 0.4 mg/kg, po measured for 6 hrs (RVb = 180 ml)
[13] = tested on: Canis familiaris; experiment: Diuretic activity in mongrel dog assessed as sodium level in excreted urine at 10 mg/kg, iv measured […] after dosage (reference value: 5 to 66 uequiv/min); format: functional, Canis lupus familiaris
Summary of the method: as §1, with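 “H2O. […]” for “H2O.”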

[14] = tested on: Canis familiaris; experiment: Diuretic activity in mongrel dog assessed as potassium level in excreted urine at 10 mg/kg, iv measured between 15 to 45 mins after dosage (reference value: 7 to 63 uequiv/min); format: functional, Canis lupus familiaris
Summary of the method: as §1, with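 “H2O. […]” for “H2O.”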

[15] = tested on: Canis familiaris; experiment: Diuretic activity in mongrel dog assessed as chloride level in excreted urine at 10 mg/kg, iv measured between 15 to 45 mins after dosage (reference value: 3 to 64 uequiv/min); format: functional, Canis lupus familiaris; summary of the method: as §1
[16] = tested on: Canis familiaris; experiment: Diuretic activity in mongrel dog assessed as volume of excreted urine at 10 mg/kg, iv measured between 15 to 45 mins after dosage (reference value: 1 to 4 ml/min); format: functional, Canis lupus familiaris
Summary of the method: as §1, with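 “H2O. […]” for “H2O.”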

[17] = tested on: Canis familiaris; experiment: Diuretic activity in mongrel dog assessed as sodium level in excreted urine at 5 mg/kg, iv measured […] after dosage (reference value: 1 to 91 uequiv/min); format: functional, Canis lupus familiaris
Summary of the method: as §1, with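 “H2O. […]” for “H2O.”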

[18] = tested on: Canis familiaris; experiment: Diuretic activity in mongrel dog assessed as potassium level in excreted urine at 5 mg/kg, iv measured between 15 to 45 mins after dosage (reference value: 12 to 70 uequiv/min); format: functional, Canis lupus familiaris
Summary of the method: as §1, with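 “H2O. […]” for “H2O.”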

[19] = tested on: Canis familiaris; experiment: Diuretic activity in mongrel dog assessed as chloride level in excreted urine at 5 mg/kg, iv measured between 15 to 45 mins after dosage (reference value: 1 to 65 uequiv/min); format: functional, Canis lupus familiaris
Summary of the method: as §1, with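 “H2O. […]” for “H2O.”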

[20] = tested on: Canis familiaris; experiment: Diuretic activity in mongrel dog assessed as volume of excreted urine at 5 mg/kg, iv measured between 15 to 45 mins after dosage (reference value: 1 to 5 ml/min); format: functional, Canis lupus familiaris
Summary of the method: as §1, with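 “H2O. […]” for “H2O.”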

Structure (SMILES)	Activity [1]	Activity [2]	Activity [3]	Activity [4]	other results
C/C(=C\c1ccc(OCC(=O)O)cc1Cl)[N+](=O)[O-]	683 uEq/min	92 uEq/min	765 uEq/min	7 mL/min	Activity [5]: 16 milliequivalent; Activity [6]: 5 milliequivalent; Activity [7]: 22 milliequivalent; Activity [8]: 402 mL
C/C(=C\c1ccc(OCC(=O)O)c(Cl)c1Cl)[N+](=O)[O-]	2128 uEq/min	104 uEq/min	2163 uEq/min	11 mL/min	Activity [9]: 25 milliequivalent; Activity [10]: 7 milliequivalent; Activity [11]: 31 milliequivalent; Activity [12]: 628 mL
CC/C(=C\c1ccc(OCC(=O)O)c(Cl)c1Cl)[N+](=O)[O-]	1174 uEq/min	89 uEq/min	1295 uEq/min	10 mL/min	Activity [5]: 26 milliequivalent; Activity [6]: 5 milliequivalent; Activity [7]: 28 milliequivalent; Activity [8]: 465 mL
C/C(=C\c1ccc(OCC(=O)O)c2ccccc12)[N+](=O)[O-]	1612 uEq/min	128 uEq/min	1659 uEq/min	15 mL/min	Activity [5]: 33 milliequivalent; Activity [6]: 7 milliequivalent; Activity [7]: 39 milliequivalent; Activity [8]: 538 mL
CC/C(=C\c1ccc(OCC(=O)O)c2ccccc12)[N+](=O)[O-]	1848 uEq/min	179 uEq/min	2036 uEq/min	13 mL/min	
C/C(=C\c1cc(Cl)ccc1OCC(=O)O)[N+](=O)[O-]	22 uEq/min	17 uEq/min	7 uEq/min	2 mL/min	
O=C(O)COc1ccc(/C=C/[N+](=O)[O-])cc1Cl					Activity [13]: 201 uEq/min; Activity [14]: 65 uEq/min; Activity [15]: 146 uEq/min; Activity [16]: 3 mL/min
C/C(=C\c1ccc(OCC(=O)O)c(Cl)c1)[N+](=O)[O-]	734 uEq/min	142 uEq/min	766 uEq/min	8 mL/min	
CC/C(=C\c1ccc(OCC(=O)O)c(Cl)c1)[N+](=O)[O-]	1618 uEq/min	131 uEq/min	1727 uEq/min	15 mL/min	
CC/C(=C\c1ccc(OCC(=O)O)cc1Cl)[N+](=O)[O-]	1398 uEq/min	101 uEq/min	1431 uEq/min	13 mL/min	
O=C(O)COc1ccc(/C=C/[N+](=O)[O-])c(Cl)c1Cl	132 uEq/min	7 uEq/min	47 uEq/min	4 mL/min	
CC/C(=C\c1ccc(OC(C)C(=O)O)c(Cl)c1Cl)[N+](=O)[O-] (configuration not stated)	490 uEq/min	67 uEq/min	528 uEq/min	7 mL/min	
C/C(=C\c1ccc(OC(C)C(=O)O)c(Cl)c1Cl)[N+](=O)[O-] (configuration not stated)					Activity [17]: 1191 uEq/min; Activity [18]: 74 uEq/min; Activity [19]: 1228 uEq/min; Activity [20]: 9 mL/min
CC/C(=C\c1ccc(OCC(=O)O)c(C)c1C)[N+](=O)[O-]	1583 uEq/min	118 uEq/min	1650 uEq/min	13 mL/min	
